Experimental data from different studies.
Protocols differ between the studies behind these lines.
ST14: Suppressor of tumorigenicity 14 protein (ST14, Homo sapiens, UniProt Q9Y5Y6)
CDK2 with cyclin A2: Cyclin-dependent kinase 2, with cyclin A2 (CDK2, Homo sapiens, UniProt P24941)

CNc1ncc2c(/C=C/C(=O)N3CCC(OC)CC3)nn(Cc3cccc(C(F)(F)F)c3)c2n1  remaining activity (Cyclin-dependent kinase 8, with cyclin C (CDK8, Homo sapiens, UniProt P49336); enzyme activity, inhibitor, radiometric; 1 µM): 105%
N=C(N)NCCC[C@H](NC(=O)[C@@H](NC(=O)[C@H](Cc1cscn1)NC(=O)CCc1ccccc1)C1CC1)C(=O)c1nc2ccccc2s1  remaining activity (ST14; enzyme activity, inhibitor; 0.1 µM): 90%
CC(=O)Nc1c(N)nc(SCC(=O)N/N=C/c2ccc([N+](=O)[O-])cc2)[nH]c1=O  inhibition (CDK2 with cyclin A2; enzyme activity, inhibitor; 0.1 µM): 37.6%
C=CC(=O)N1CCC(COCC(=O)N2CCN(c3nc(-c4cnc(N)nc4C(F)F)nc(N4CCOC[C@@H]4C)n3)CC2)CC1  remaining binding (Vascular endothelial growth factor receptor 3 (FLT4, Homo sapiens, UniProt P35916); binding, competition with immobilised ligand; 1 µM): 83%
N=C(N)NCCC[C@H](NC(=O)[C@@H](NC(=O)[C@H](Cc1cscn1)NC(=O)CCc1ccccc1)C1CCCCC1)C(=O)c1nc2ccccc2s1  remaining activity (ST14; enzyme activity, inhibitor; 0.1 µM): 32%
CC(=O)Nc1c(N)nc(SCC(=O)NN)[nH]c1=O  inhibition (CDK2 with cyclin A2; enzyme activity, inhibitor; 0.5 µM): 53.4%
CC1([C@H](NC(=O)[C@H](Cc2cscn2)NC(=O)CCc2ccccc2)C(=O)N[C@@H](CCCNC(=N)N)C(=O)c2nc3ccccc3s2)CC1  remaining activity (ST14; enzyme activity, inhibitor; 0.1 µM): 69%
COc1cc(-c2cncc3c2CN(C)Cc2cc(N4CCNCC4)ccc2-3)cc(OC)c1OC  remaining activity (Cyclin-dependent kinase 2, with cyclin A (CDK2, Homo sapiens, UniProt P24941); enzyme activity, inhibitor; 1 µM): 100%
CNC(=O)c1cc(Oc2ccc(NC(=O)Nc3ccc(Cl)c(C(F)(F)F)c3)cc2)ccn1  inhibition (CDK2 with cyclin A2; enzyme activity, inhibitor; 1 µM): 81.4%
Cc1cc([C@@H](C)Nc2ccccc2C(=O)O)c2nc(N3CCC(F)(F)CC3)c(C#N)c(=O)n2c1  remaining binding (Angiopoietin-1 receptor (TEK, Homo sapiens, UniProt Q02763); binding, competition with immobilised ligand; 1 µM): 60%
